Data reported in ChEMBL document CHEMBL1135616, “Synthesis of novel 4,1-benzoxazepine derivatives as squalene synthase inhibitors and their inhibition of cholesterol synthesis” (J Med Chem, 2002).

Assays:
[1] = test system: Rattus norvegicus; assay: In vivo inhibition of sterol synthesis in rats following 10 mg/kg p.o.; format: functional; details: for inhibition in vivo at 10 mg/kg: Rattus norvegicus, po
Method in brief: (§1)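 Oral dosing of 6-week-old male Wistar rats with test compound suspended in 0.5% methylcellulose. [14C]acetate (50 μCi/kg) given iv 1 h after the dose; animals killed 1 h later. Livers saponified and extracted with petroleum ether. Sterols precipitated with 0.5% digitonin in 50% ethanol (4 h, room temperature), then counted. Result is % inhibition vs control, mean ± SD (n = 6-10), Dunnett's test.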

[2] = biological target: T1, Squalene synthase (Homo sapiens, UniProt P37268); assay: Inhibition of squalene synthase from human hepatoma cells (HepG2)
T1 sequence (P37268 whole entry): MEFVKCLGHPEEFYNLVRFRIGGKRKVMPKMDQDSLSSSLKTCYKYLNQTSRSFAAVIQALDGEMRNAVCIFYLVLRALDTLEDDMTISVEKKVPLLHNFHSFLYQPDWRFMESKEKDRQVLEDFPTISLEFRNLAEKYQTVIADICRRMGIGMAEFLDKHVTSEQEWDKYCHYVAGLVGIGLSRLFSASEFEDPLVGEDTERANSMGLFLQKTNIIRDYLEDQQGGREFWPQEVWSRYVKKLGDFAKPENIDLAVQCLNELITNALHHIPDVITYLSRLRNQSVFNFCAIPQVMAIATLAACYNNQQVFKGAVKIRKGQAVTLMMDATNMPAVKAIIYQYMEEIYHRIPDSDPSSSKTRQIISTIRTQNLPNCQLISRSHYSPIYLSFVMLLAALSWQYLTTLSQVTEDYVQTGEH
Method in brief: (§2)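 Enzyme source: microsomes from HepG2 cells grown in DMEM/10% FBS, sonicated in phosphate/nicotinamide/MgCl2 buffer. Reaction contained 5 µM [1-3H]FPP, 1 mM NADPH, 5 mM MgCl2, 6 mM glutathione, 100 mM potassium phosphate pH 7.4, 2% DMSO final, 0.8 µg protein. Run 45 min at 37 °C. Chloroform-extracted [3H]squalene counted. IC50 from one run in duplicate.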

[3] = biological target: T1, Squalene synthase; assay: Inhibitory activity against squalene synthase derived from human hepatoma cells (HepG2); method in brief: as §2
[4] = species on record: Rattus norvegicus; assay: Concentration required for 50% inhibitory activity against cholesterol synthesis in rat liver; format: functional
Method in brief: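 In vivo hepatic sterol synthesis in 6-week-old male Wistar rats. Oral doses of 1, 3 and 10 mg/kg in 0.5% methylcellulose. [14C]acetate (50 μCi/kg) iv 1 h post-dose; killed 1 h later. Radioactivity of digitonin-precipitable liver sterols measured. ED50 is the oral dose giving 50% inhibition of sterol synthesis.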

[5] = test system: Rattus norvegicus; assay: Compound at a dose of 3 mg/kg was administered orally to 6 week old male Wistar rats and was evaluated for the inhibition of sterol synthesis; format: functional; details: route oral; method in brief: as §1
[6] = test system: Rattus norvegicus; assay: Compound at a dose of 1 mg/kg was administered orally to 6 week old male Wistar rats and was evaluated for the inhibition of sterol synthesis; format: functional; details: route oral; method in brief: as §1
[7] = test system: Rattus norvegicus; assay: Compound was evaluated in vivo for its inhibitory activity against cholesterol synthesis in rat liver; format: functional; method in brief: as §1
[8] = test system: Rattus norvegicus; assay: Compound at a dose of 3 mg/kg was dministered orally to 6 week old male Wistar rats and was evaluated for the inhibition of terol synthesis; format: functional; details: route oral; method in brief: as §1

Row | SMILES | IC50 [2] [nM] | inhibition in vivo at 10 mg/kg [1] [%] | other results
1 | COc1cccc([C@H]2O[C@H](CC(=O)N3CCC(CCCC(=O)O)CC3)C(=O)N(CC(C)(C)CO)c3ccc(Cl)cc32)c1OC | 70 | 87 | 
2 | COc1cccc([C@H]2O[C@H](CC(=O)N3CCC(CC(=O)O)CC3)C(=O)N(CC(C)(C)COCOC(=O)C(C)(C)C)c3ccc(Cl)cc32)c1OC |  | 43 | IC50 [3]: 471 nM
3 | CCCC(=O)OCC(C)(C)CN1C(=O)[C@@H](CC(=O)N2CCC(CC(=O)O)CC2)O[C@H](c2cccc(OC)c2OC)c2cc(Cl)ccc21 | 93 | 30 | 
4 | COc1cccc([C@H]2O[C@H](CC(=O)NCCCCC(=O)O)C(=O)N(CC(C)(C)CO)c3ccc(Cl)cc32)c1OC | 38 | 50 | 
5 | COc1cccc([C@H]2O[C@H](CC(=O)N3CCC(CC(=O)O)CC3)C(=O)N(CC(C)(C)COC(=O)C(C)C)c3ccc(Cl)cc32)c1OC |  | 34 | IC50 [3]: 89 nM
6 | COc1cccc([C@H]2O[C@H](CC(=O)N3CCC(CC(=O)O)CC3)C(=O)N(CC(C)(C)CO)c3ccc(Cl)cc32)c1OC | 45 | 77 | ED50 [4]: 6.8 mg/kg; Inhibition ([1]; route oral, 10 mg/kg): 64%; inhibition in vivo at 3 mg/kg [5]: 20%; inhibition in vivo at 1 mg/kg [6]: 11%
7 | CCC(=O)OCC(C)(C)CN1C(=O)[C@@H](CC(=O)N2CCC(CC(=O)O)CC2)O[C@H](c2cccc(OC)c2OC)c2cc(Cl)ccc21 | 87 | 40 | 
8 | COc1cccc([C@H]2O[C@H](CC(=O)[O-])C(=O)N(CC(C)(C)C)c3ccc(Cl)cc32)c1OC.[Na+] |  |  | ED50 [7]: 3 mg/kg
9 | COc1cccc([C@H]2O[C@H](CC(=O)N3CCC(C(=O)O)CC3)C(=O)N(CC(C)(C)CO)c3ccc(Cl)cc32)c1OC |  | 26 | 
10 | COc1cccc([C@H]2O[C@H](CC(=O)N3CCC(CCC(=O)O)CC3)C(=O)N(CC(C)(C)CO)c3ccc(Cl)cc32)c1OC | 61 | 76 | 
11 | COc1cccc([C@H]2O[C@H](CC(=O)N3CCC(CC(=O)O)CC3)C(=O)N(CC(C)(C)COC(C)=O)c3ccc(Cl)cc32)c1OC [LAPAQUISTAT ACETATE] | 78 | 81 | ED50 [4]: 2.9 mg/kg; inhibition in vivo at 3 mg/kg [8]: 42%; inhibition in vivo at 1 mg/kg [6]: 31%

More lines, in order of falling IC50 [2], values ahead:

Row | IC50 [2] [nM] | SMILES | inhibition in vivo at 10 mg/kg [1] [%] | other results
12 | 32 | COc1cccc([C@H]2O[C@H](CC(=O)NCCCC(=O)O)C(=O)N(CC(C)(C)CO)c3ccc(Cl)cc32)c1OC | 59 | 
13 | 28 | COc1cccc([C@H]2O[C@H](CC(=O)NC(CC(C)C)C(=O)O)C(=O)N(CC(C)(C)CO)c3ccc(Cl)cc32)c1OC (stereo partly specified) | 14 | 
14 | 21 | COc1cccc([C@H]2O[C@H](CC(=O)N[C@@H](C)C(=O)O)C(=O)N(CC(C)(C)CO)c3ccc(Cl)cc32)c1OC | 14 | 
15 | 18 | COc1cccc([C@H]2O[C@H](CC(=O)N(C)CC(=O)O)C(=O)N(CC(C)(C)CO)c3ccc(Cl)cc32)c1OC | -1 | 
16 | 18 | COc1cccc([C@H]2O[C@H](CC(=O)N[C@H](C)C(=O)O)C(=O)N(CC(C)(C)CO)c3ccc(Cl)cc32)c1OC | 31 | 
17 | 15 | COc1cccc([C@H]2O[C@H](CC(=O)NCCC(=O)O)C(=O)N(CC(C)(C)CO)c3ccc(Cl)cc32)c1OC | 19 | 
18 | 15 | COc1cccc([C@H]2O[C@H](CC(=O)NCC(=O)O)C(=O)N(CC(C)(C)CO)c3ccc(Cl)cc32)c1OC | 14 | 
